In test [1] the test system is Candida albicans. In words: Increase in MCA1 expression in Candida albicans SC5314 at 2.5 mM after 4 hrs by quantitative PCR analysis.
Test [2] concerns Candida albicans. In words: Increase in MCA1 expression in Candida albicans SC5314 at 100 uM after 4 hrs by quantitative PCR analysis. The test is classed as functional, organism-based. In a few lines: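 Log-phase SC5314 exposed 4 h to farnesol (methanol vehicle control). cDNA diluted 1:20 and run in SYBR green real-time PCR: 15 min 95°C, then 35 cycles of 95°C 1 min, 58°C 30 s, 72°C 30 s, with a melt curve check. MCA1 level was calculated by 2^−ΔΔCT against ACT1 and RPP2B reference genes.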

For test [3], the system named is Candida albicans. Briefly: Downregulation of S-adenosylmethionine synthase expression in Candida albicans SC5314 at 200 uM after 24 hrs by MALDI-TOF MS. It is filed as functional, organism-based. In a few lines:
(§1)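 Overnight YNB-glucose SC5314 culture, PBS-washed, adjusted to OD600 0.1 and treated 24 h with 40 or 200 μM farnesol (methanol in controls). Proteomes were compared with untreated cells by 2D SDS-PAGE and MALDI-TOF MS, searched against NCBI nonredundant database. Spots were counted as changed at ≥1.5-fold in three independent experiments.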

In test [4] the test system is Candida albicans. Briefly: Induction of ROS accumulation in mitochondria of Candida albicans SC5314 at 200 uM after 3 hrs by Fluorescence analysis. The test is classed as functional. In a few lines: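 Cells were exposed 3 h to 40, 100 or 200 μM farnesol, with methanol control and H2O2 positive control. Washed cells were stained 30 min in the dark with a mix of dichlorodihydrofluorescein diacetate, propidium iodide and calcofluor white, then washed and viewed by confocal microscopy. % green (ROS) cells of all cells was scored, with red (necrotic) cells scored separately.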

In test [5] the test system is Candida albicans. Briefly: Antiproliferative activity against Candida albicans SC5314 assessed as cell killing at 10 uM after 24 hrs by MTS assay. It is filed as functional. The gist of the method: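 SC5314 grown overnight in YNB (pH 7.0) with 50 mM glucose at 30°C, 120 rpm, washed in PBS. Suspensions at 1 × 10⁷ cells/ml exposed to farnesol at final 0, 10, 40, 100, 200, 300 μM for 24 h at 30°C with shaking, with methanol vehicle controls. MTS reagent added for 4 h at 37°C, A490 read, and % killed cells calculated.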
In general terms: Tetrazolium dyes change colour on reduction, which living cells bring about.

Test [6] concerns Candida albicans. Briefly: Upregulation of Coproporphyrinogen III oxidase expression in Candida albicans SC5314 at 40 uM after 24 hrs by MALDI-TOF MS. It is filed as functional, organism-based. In a few lines:
as §1

For test [7], the system named is Candida albicans. Briefly: Upregulation of Manganese superoxide dismutase expression in Candida albicans SC5314 at 200 uM after 24 hrs by MALDI-TOF MS. It is filed as functional, organism-based. The gist of the method:
(§2)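 SC5314 grown overnight at 30°C, 120 rpm, in yeast nitrogen base (pH 7.0) with 50 mM glucose. Cells were washed in PBS and adjusted to OD600 0.1, then treated 24 h with farnesol from a methanol dilution; controls received methanol. Proteomes of treated and untreated cells were compared by 2-D SDS-PAGE and MALDI-TOF MS, with ProFound searches of the NCBI nonredundant database. Spots changed at least 1.5-fold in three independent experiments were counted.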

The test system of test [8] is Candida albicans. Briefly: Upregulation of 6-Phosphogluconate dehydrogenase expression in Candida albicans SC5314 at 40 uM after 24 hrs by MALDI-TOF MS. The test is classed as functional, organism-based. The gist of the method:
as §1

Test [9] concerns Candida albicans. In words: Upregulation of Branched chain amino acid transaminase expression in Candida albicans SC5314 at 40 uM after 24 hrs by MALDI-TOF MS. The test is classed as functional, organism-based. In a few lines:
as §1

Test [10] deals with Candida albicans. Briefly: Induction of apoptosis in Candida albicans SC5314 assessed as mitochondrial degradation at 40 uM after 3 hrs by Fluorescence analysis. The test is classed as functional. In a few lines:
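Farnesol-exposed SC5314 (40, 100, 200 μM; methanol control, H2O2 positive control) stained with a MitoPT mitochondrial permeability transition dye per kit instructions. Cells imaged by confocal microscopy: red mitochondrial aggregates in healthy cells, dispersed green signal in apoptotic cells. Percentage of cells with degradation was recorded.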

Test [11] concerns Candida albicans. Briefly: Induction of apoptosis in Candida albicans SC5314 at 40 uM after 24 hrs by TUNEL assay. It is filed as functional. In a few lines:
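After 24 h in farnesol (40, 100, 200 μM), cells were PBS-washed, fixed in 4% paraformaldehyde (pH 7.4) 1 h at 20°C, and permeabilized 2 min on ice. They were labeled with 9:1 label:enzyme TUNEL mix 1 h at 37°C in the dark and examined by fluorescence microscopy at 515–565 nm. Flow cytometry counted % positive of 30,000 gated cells, gates set by no-enzyme and DNase-treated controls.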

For test [12], the system named is Candida albicans. In words: Upregulation of Putative aspartate aminotransferase expression in Candida albicans SC5314 at 200 uM after 24 hrs by MALDI-TOF MS. It is filed as functional, organism-based. In a few lines: as §2
For test [13], the system named is Candida albicans. Briefly: Upregulation of NADH-cytochrome b5 reductase expression in Candida albicans SC5314 at 200 uM after 24 hrs by MALDI-TOF MS. The test is classed as functional, organism-based. In a few lines: as §2

The structures appear in SMILES notation. Activity calls are given as the source filed them. The calls are words filed in the database; no cut-off is given here.

Data on one molecule can be found in ChEMBL document CHEMBL1649480, “Farnesol-induced apoptosis in Candida albicans” (2009).

Regarding `CC(C)=CCC/C(C)=C/CC/C(C)=C/CO` [FARNESOL], the result in the test on Candida albicans [1], in the test with Candida albicans [3], in the test with Candida albicans [6], in the test on Candida albicans [7], with Candida albicans [8] and with Candida albicans [9] was Active. In addition, the outcome with Candida albicans [12] and in the test on Candida albicans [13] was Active. Also, the outcome with Candida albicans [2] was inactive. Also, the Activity in the test with Candida albicans [4] was 65%; in the test on Candida albicans [5], below 10%; in the test with Candida albicans [10], 90%; in the test with Candida albicans [11], 2%.
